Compound activity from PubChem BioAssay.
An excerpt weighted towards active compounds, which were near 4% of everything screened.
PHOSPHO1 inh: PubChem AID 1565 | Phosphoethanolamine/phosphocholine phosphatase (Homo sapiens), Q8TCT1 | recombinant PHOSPHO1, absorbance phosphatase assay | inhibition, % at 13.3 µM | 290,000 tested, 1.1% active; in the data active means inhibition above about 60%
hERG rescue: hERG rescue from dofetilide block, primary screen, cell-based, CHO-hERG, FluxOR thallium flux, dofetilide IC70. 310,000 tested, 0.51% active. dofetilide IC70 present. AID 1511, 2009. activation (rescue from dofetilide block), less the hit threshold, % at 10 µM;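 active means activation above the mean of controls blocked by dofetilide plus 5 SD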;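 further: thallium influx through hERG after potassium depolarization seen as dye fluorescence rise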
Target sequence (Q12809 whole entry, looked up): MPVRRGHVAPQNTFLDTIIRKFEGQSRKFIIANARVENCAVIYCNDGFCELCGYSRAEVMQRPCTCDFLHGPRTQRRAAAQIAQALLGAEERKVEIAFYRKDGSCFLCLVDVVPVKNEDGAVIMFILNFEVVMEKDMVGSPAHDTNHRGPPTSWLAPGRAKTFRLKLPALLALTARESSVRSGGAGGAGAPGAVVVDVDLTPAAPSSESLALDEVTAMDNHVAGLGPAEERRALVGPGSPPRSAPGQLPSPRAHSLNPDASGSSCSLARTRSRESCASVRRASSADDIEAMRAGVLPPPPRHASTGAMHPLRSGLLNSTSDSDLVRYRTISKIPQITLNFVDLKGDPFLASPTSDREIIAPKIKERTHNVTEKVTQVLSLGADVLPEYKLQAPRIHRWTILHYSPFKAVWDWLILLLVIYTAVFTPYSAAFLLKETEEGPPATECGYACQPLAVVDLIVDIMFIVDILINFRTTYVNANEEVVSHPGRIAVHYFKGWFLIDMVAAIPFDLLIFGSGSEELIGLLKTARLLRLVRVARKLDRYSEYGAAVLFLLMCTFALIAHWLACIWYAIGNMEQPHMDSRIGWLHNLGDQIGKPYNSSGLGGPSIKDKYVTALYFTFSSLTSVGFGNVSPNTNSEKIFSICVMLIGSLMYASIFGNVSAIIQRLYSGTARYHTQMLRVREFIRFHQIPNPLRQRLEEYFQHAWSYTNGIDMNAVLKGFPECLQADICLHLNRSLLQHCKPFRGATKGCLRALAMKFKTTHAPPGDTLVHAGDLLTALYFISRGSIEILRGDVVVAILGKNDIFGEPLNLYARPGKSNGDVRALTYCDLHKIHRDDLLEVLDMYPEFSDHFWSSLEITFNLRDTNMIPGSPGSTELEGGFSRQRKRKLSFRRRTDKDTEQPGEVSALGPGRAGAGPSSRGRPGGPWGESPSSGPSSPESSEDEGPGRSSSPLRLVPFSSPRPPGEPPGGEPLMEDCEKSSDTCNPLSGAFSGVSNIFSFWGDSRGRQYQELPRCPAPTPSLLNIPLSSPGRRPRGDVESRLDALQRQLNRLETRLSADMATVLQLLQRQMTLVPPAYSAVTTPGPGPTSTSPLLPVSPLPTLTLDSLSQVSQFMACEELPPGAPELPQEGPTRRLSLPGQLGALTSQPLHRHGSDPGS
KCNK3 inh: human KCNK3 channel inhibitors, primary screen, CHO cells, FluxOR thallium flux, B-score. Potassium channel subfamily K member 3 (Homo sapiens), O14649. B-score at 10 µM. FluxOR fluorescence; stronger effect = lower value. 340,000 tested, 0.84% active;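 active means B-score under library mean minus 4 SD, starting fluorescence ratio at most library mean plus 5 SD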;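 further: more negative B-score means stronger inhibition of thallium flux through KCNK3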
KCNQ1 act: potentiators or activators of KCNQ1 channel, primary screen, cell-based, thallium flux, high-throughput; Potassium voltage-gated channel subfamily KQT member 1 (Homo sapiens), P51787; CHO-K1 KCNQ1, thallium flux FluxOR fluorescence; stronger effect = higher value; B-score at 10 µM; 310,000 tested, 0.35% active; AID 2648, 2010;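 active means fluorescence ratio B-score, a plate-corrected score, at least three library SD, with initial intensity B-score within 5 SD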
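System: CHO-K1 cells stably expressing KCNQ1 / Medium: assay buffer for compound exposure, DMSO matched across wells / Reagent: thallium- and potassium-containing depolarizing buffer / Compound: one concentration, matched DMSO / Incubation: 20 min compound pretreatment at room temperature / Measured by: kinetic FluxOR fluorescence, 10 s baseline plus 110 s post-stimulus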
KCNQ1 block: inhibitors of human KCNQ1 channel, primary screen, cell-based, thallium flux, high-throughput; Potassium voltage-gated channel subfamily KQT member 1 (Homo sapiens), P51787; CHO-K1 KCNQ1, FluxOR thallium flux fluorescence; stronger effect = higher value; B-score at 10 µM; 310,000 tested, 1.3% active; AID 2642, 2010;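 active means compounds whose thallium flux B-score, printed positive for inhibition, exceeds three library SD while starting fluorescence stays within three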;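 further: channel opened by potassium depolarization with thallium stimulus after 20 min compound exposure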
KCNK9 inh: KCNK9 potassium channel inhibitors, primary screen, HEK293 cells, thallium flux; Potassium channel subfamily K member 9 (Homo sapiens), Q9NPC2; FluxOR thallium flux fluorescence; stronger effect = lower value; B-score at 10 µM; 310,000 tested, 1.2% active;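 active means ratio B-score over 3 SD below the library mean, with starting fluorescence within 5 SD of its mean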;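 further: negative B-score means less thallium flux so channel inhibition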
Numbers without * were called inactive; i = inactive; . = no result shown.

SMILES	PHOSPHO1 inh	hERG rescue	KCNK3 inh	KCNQ1 act	KCNQ1 block	KCNK9 inh
COc1ccc(-c2nc3ccc(C(=O)N4CCC5(CC4)OCCO5)cc3nc2-c2ccc(OC)cc2)cc1	36	-7	i	i	6*	i
CCCCOCCCn1c(N)c(C(=O)OC(C)COC)c2nc3ccccc3nc21 (stereo not given)	-8	-1	-11*	i	i	i
CC(C)C[C@H](NP(=O)(O)O[C@@H]1O[C@@H](C)[C@H](O)[C@@H](O)[C@H]1O)C(=O)N[C@@H](Cc1c[nH]c2ccccc12)C(=O)O	.	.	i	.	.	.
O=C1NC(=S)N(c2ccccc2F)C(=O)/C1=C\c1cccs1	36	22*	i	i	i	i
O=P(Nc1cccnc1)(Oc1ccccc1)Oc1ccccc1	-39	-7	i	i	i	i
O=C(c1cccc(Cl)c1)C1CCCN(Cc2cccc3cnccc23)C1 (stereo not given)	24	-11	i	i	i	i
Cc1nc2ccccc2c(=O)n1-c1cc([N+](=O)[O-])cc([N+](=O)[O-])c1	51	4.7*	i	i	i	i
CC(C)(O)C1C2OC(=O)C1C1(O)CC3OC34C(=O)OC2C14C (stereo not given)	.	.	i	.	.	.
CSc1cccc(NP2(=O)OCC(C)([N+](=O)[O-])CO2)c1 (stereo not given)	.	.	i	.	.	.
CCN1CCN(Cc2nnnn2C(C)(C)C)CC1	7	-8	.	i	i	i
CC(Cc1ccccc1Sc1ccccc1O)N(C)C (stereo not given)	9	-3	i	i	i	i
Fc1ccc(C(OCCN2CCN(CCCc3ccccc3)CC2)c2ccc(F)cc2)cc1	.	-29	i	i	i	i
O=c1c(C=NCCN2CCNCC2)c(O)n(C2CCCCC2)c(=O)n1C1CCCCC1	35	-10	i	11*	i	i
CCCC[n+]1cc(=N)o[n-]1	.	-10	i	i	i	i
Cc1[nH]n(-c2ccccc2)c(=O)c1C(c1ccc([N+](=O)[O-])cc1)c1c(C)[nH]n(-c2ccccc2)c1=O	-26	-8	i	i	7*	i
COc1ccc(C(C)=O)cc1CN1CC=C(c2ccccc2)CC1	6	-5	i	i	i	i
Oc1cccc2nc3ccccc3nc12	12	-1	i	i	i	i
CCCCNS(=O)(=O)c1ccc(OCC(=O)N2CCN(Cc3ccc4c(c3)OCO4)CC2)cc1	61*	-13	i	i	i	i
CC(C)(C)NS(=O)(=O)c1ccc(OCC(=O)N2CCN(Cc3ccccc3)CC2)cc1	60*	-10	i	i	i	i
O=C1NC(=O)N(c2ccccc2)C(=O)/C1=C\c1ccc([N+](=O)[O-])o1	62*	0	.	i	i	i
CN1CCc2cc3c(cc2C1)OCO3	.	.	i	.	.	.
CCOC(=O)c1c(C)c(P(=S)(N2CCOCC2)N2CCOCC2)n(C)c1C	61*	-3	i	i	i	i
CC(=O)N1CCN(CCN=Cc2c(O)n(-c3ccc(F)cc3)c(=S)[nH]c2=O)CC1	27	-5	i	i	i	i
C/C(O)=C(\C#N)C(=O)Nc1cc(Br)ccc1Br	.	.	i	.	.	.
Cc1ccccc1N1C(=O)/C(=C/c2ccco2)C(=O)NC1=S	-56	13*	.	i	i	i
CCOC(=O)C1CCN(/C=C2\C(=O)NC(=S)N(CC)C2=O)CC1	62*	-9	i	i	i	i
CC1(C(=O)O)CCCC2(C)c3cc(O)ccc3CCC12 (stereo not given)	.	-8	i	i	i	i
